Experimental data from ChEMBL document CHEMBL4014309, “Development of an Acrylate Derivative Targeting the NLRP3 Inflammasome for the Treatment of Inflammatory Bowel Disease” (J Med Chem, 2017).
Counter-ions that a name gives are not always drawn. Active and inactive are the calls of the source. The calls are words filed in the database; no cut-off is given here.

Columns and labels:
[1] = Cysteamine reactivity of the compound in PBS assessed as second order rate constant for free cysteamine release at 250 uM and pH 7.4 after 90 mins by DTNB reagent based RP-UHPLC analysis
Outline: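 Compound (250 µM) was mixed with equimolar cysteamine in pH 7.4 PBS containing 12.5% CH3CN at 37 °C. Free cysteamine was tracked with DTNB at several time points over 90 min. Second-order k2 came from 1/[CAM] = 1/[CAM]0 + kt, using 3–10 points per plot; mean ± SEM of ≥3 experiments.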

[2] = Cytotoxicity against human THP1 cells assessed as reduction in cell viability after 72 hrs by MTT assay; type: cell-based; conditions: THP-1 cells, read-out: TC50
Outline: (§1)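 Human THP-1 cells were exposed to 0.1–100 µM for 72 h, and viability was read by MTT. TC50 is the concentration that cuts viability by 50%; percent viable cells at 100 µM is also reported. Mean ± SEM of ≥3 experiments.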

[3] = Cytotoxicity against human THP1 cells assessed as cell viability at 100 uM after 72 hrs by MTT assay; type: cell-based; conditions: THP-1 cells, read-out: Activity; outline: as §1
[4] = biological target: NACHT, LRR and PYD domains-containing protein 3 (Homo sapiens) (UniProt Q96P20); experiment: Inhibition of recombinant human NLRP3 ATPase assessed as hydrolysis of ATP at 100 uM preincubated for 15 mins followed by addition of ATP measured after 40 mins by ADP-Glo assay
Outline: (§2)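 Human recombinant NLRP3 (0.105 µg) in 20 mM Tris-HCl pH 7.8, 133 mM NaCl, 20 mM MgCl2, 3 mM KCl, 0.56 mM EDTA, 0.5% DMSO. Compound (100 or 50 µM) was preincubated 15 min at 37 °C, then ATP (250 µM) was added for 40 min at 37 °C. ADP was read by ADP-Glo luminescence. Result is % inhibition vs vehicle; mean ± SEM, ≥3 experiments.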

[5] = biological target: NACHT, LRR and PYD domains-containing protein 3 (Homo sapiens) (UniProt Q96P20); experiment: Inhibition of recombinant human NLRP3 ATPase assessed as hydrolysis of ATP at 50 uM preincubated for 15 mins followed by addition of ATP measured after 40 mins by ADP-Glo assay; outline: as §2
[6] = biological target: NACHT, LRR and PYD domains-containing protein 3 (Homo sapiens) (UniProt Q96P20); experiment: Inhibition of recombinant human NLRP3 ATPase assessed as hydrolysis of ATP preincubated for 15 mins followed by addition of ATP measured after 40 mins by ADP-Glo assay; outline: as §2
[7] = biological target: NACHT, LRR and PYD domains-containing protein 3 (Homo sapiens) (UniProt Q96P20); experiment: Inhibition of NLRP3 in PMA-differentiated and LPS-primed human THP1 cells assessed as decrease in ATP-induced pyroptosis measured as LDH activity at 10 uM preincubated for 1 hr followed by ATP addition measured after 1 hr by colorimetric assay relative to control
Outline: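 THP-1 cells were PMA-differentiated and LPS-primed, then pretreated with vehicle or compound (10 µM, 1 h). Pyroptosis was triggered with ATP (5 mM). LDH in supernatant was measured colorimetrically 1 h after ATP and expressed as percent decrease versus vehicle, mean ± SEM of ≥3 experiments.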

[8] = biological target: NACHT, LRR and PYD domains-containing protein 3 (Mus musculus) (UniProt Q8R4B8); experiment: Inhibition of NLRP3 inflammasome in LPS-primed C57BL/6 mouse bone marrow derived macrophages assessed as reduction in ATP-induced IL-1beta production at 1 to 100 uM preincubated for 1 hr followed by stimulation with ATP measured after 30 mins by ELISA
Outline: (§3)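 C57BL/6 bone marrow macrophages, differentiated with 20% L-cell medium, were primed with LPS (1 µg/mL, 3 h). They were then exposed to compound or vehicle for 1 h and stimulated with ATP (5 mM, 30 min). IL-1β released into the medium was measured by ELISA.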

[9] = biological target: NACHT, LRR and PYD domains-containing protein 3 (Mus musculus) (UniProt Q8R4B8); experiment: Inhibition of NLRP3 inflammasome in LPS-primed C57BL/6 mouse bone marrow derived macrophages assessed as reduction in nigericin-induced IL-1beta production at 1 to 100 uM preincubated for 1 hr followed by stimulation with nigericin measured after 30 mins by ELISA
Outline: (§4)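 Bone marrow macrophages from C57BL/6 mice, differentiated with 20% L-cell medium, primed with LPS (1 µg/mL, 3 h). Test agent or vehicle was added for 1 h, then ATP (5 mM, 30 min) or nigericin (10 µM, 30 min). IL-1β in the medium was measured by ELISA. LDH in the medium was measured colorimetrically as % of total cellular LDH.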

[10] = biological target: NACHT, LRR and PYD domains-containing protein 3 (Mus musculus) (UniProt Q8R4B8); experiment: Inhibition of NLRP3 inflammasome in LPS-primed C57BL/6 mouse bone marrow derived macrophages assessed as reduction in ATP-induced pyroptosis at 1 to 100 uM preincubated for 1 hr followed by stimulation with ATP measured after 30 mins by LDH release assay
Outline: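 LPS-primed (1 µg/mL, 3 h) C57BL/6 bone marrow macrophages were treated with compound or vehicle for 1 h, then given ATP (5 mM, 30 min). LDH in the medium was measured and expressed as percent of total cellular LDH.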

[11] = biological target: NACHT, LRR and PYD domains-containing protein 3 (Mus musculus) (UniProt Q8R4B8); experiment: Inhibition of NLRP3 inflammasome in LPS-primed C57BL/6 mouse bone marrow derived macrophages assessed as reduction in nigericin-induced pyroptosis at 1 to 100 uM preincubated for 1 hr followed by stimulation with ATP measured after 30 mins by LDH release assay; outline: as §4
[12] = Metabolic stability in Sprague-Dawley rat liver microsomes at 100 uM after 2 hrs in presence of NADPH-generating system by UHPLC-MS analysis; type: ADME, microsome; conditions: read-out: Stability
Outline: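 Rat liver microsomes (0.5 mg protein/mL) in 100 mM phosphate buffer pH 7.4 with NADPH-generating system, compound 100 µM final (≤2% DMSO), 37 °C, shaking, up to 120 min. Samples were taken at 0, 15, 30, 60 and 120 min and quenched with acetonitrile on ice. Analysis by UHPLC-MS; runs were also done without NADPH system. ≥3 independent repeats.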

Liver = experiment: Drug level in Sprague-Dawley rat liver microsomes treated with INF39 at 100 uM up to 2 hrs by UHPLC-MS analysis; type: ADME, microsome
serum albumin = serum albumin (Homo sapiens, UniProt P02768); experiment: Binding affinity to human serum albumin after 5 mins by RP-UHPLC analysis; type: ADME; conditions: read-out: PB (converted)
[13] = biological target: NACHT, LRR and PYD domains-containing protein 3 (Mus musculus) (UniProt Q8R4B8); experiment: Inhibition of NLRP3 inflammasome in LPS-primed C57BL/6 mouse bone marrow derived macrophages assessed as reduction in ATP-induced IL-1beta production at 10 to 100 uM preincubated for 1 hr followed by stimulation with ATP measured after 30 mins by ELISA; outline: as §3
[14] = biological target: NACHT, LRR and PYD domains-containing protein 3 (Mus musculus) (UniProt Q8R4B8); experiment: Inhibition of NLRP3 inflammasome in LPS-primed C57BL/6 mouse bone marrow derived macrophages assessed as reduction in nigericin-induced IL-1beta production at 10 to 100 uM preincubated for 1 hr followed by stimulation with nigericin measured after 30 mins by ELISA; outline: as §4
[15] = biological target: NACHT, LRR and PYD domains-containing protein 3 (Mus musculus) (UniProt Q8R4B8); experiment: Inhibition of NLRP3 inflammasome in LPS-primed C57BL/6 mouse bone marrow derived macrophages assessed as reduction in ATP-induced pyroptosis at 10 to 100 uM preincubated for 1 hr followed by stimulation with ATP measured after 30 mins by LDH release assay; outline: as §4
[16] = biological target: NACHT, LRR and PYD domains-containing protein 3 (Mus musculus) (UniProt Q8R4B8); experiment: Inhibition of NLRP3 inflammasome in LPS-primed C57BL/6 mouse bone marrow derived macrophages assessed as reduction in nigericin-induced pyroptosis at 10 to 100 uM preincubated for 1 hr followed by stimulation with ATP measured after 30 mins by LDH release assay; outline: as §4
[17] = biological target: NACHT, LRR and PYD domains-containing protein 3 (Homo sapiens) (UniProt Q96P20); experiment: Irreversible inhibition of His-FLAG- tagged NLRP3-ATPase (unknown origin) at 100 uM preincubated for 55 mins followed by ATP addition measured after 40 mins by ADP-Glo assay
Outline: (§5)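 His-FLAG NLRP3 (105 ng/well) captured on anti-FLAG-coated, BSA-blocked wells for 3 h at 4 °C. Compound (100 µM final, 2% DMSO) preincubated 55 min at 37 °C. Wells were washed three times (or not washed), then ATP (250 µM) was added for 40 min at 37 °C. ADP was read by ADP-Glo. Equal protein loading was checked by anti-His ELISA.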

[18] = biological target: NACHT, LRR and PYD domains-containing protein 3 (Homo sapiens) (UniProt Q96P20); experiment: Irreversible inhibition of His-FLAG- tagged NLRP3-ATPase (unknown origin) at 100 uM preincubated for 55 mins followed by compound wash-out and ATP addition measured after 40 mins by ADP-Glo assay; outline: as §5

NACHT, LRR and PYD domains-containing protein 3 (Mus musculus), sequence (Q8R4B8 whole entry, the tested form may be a part): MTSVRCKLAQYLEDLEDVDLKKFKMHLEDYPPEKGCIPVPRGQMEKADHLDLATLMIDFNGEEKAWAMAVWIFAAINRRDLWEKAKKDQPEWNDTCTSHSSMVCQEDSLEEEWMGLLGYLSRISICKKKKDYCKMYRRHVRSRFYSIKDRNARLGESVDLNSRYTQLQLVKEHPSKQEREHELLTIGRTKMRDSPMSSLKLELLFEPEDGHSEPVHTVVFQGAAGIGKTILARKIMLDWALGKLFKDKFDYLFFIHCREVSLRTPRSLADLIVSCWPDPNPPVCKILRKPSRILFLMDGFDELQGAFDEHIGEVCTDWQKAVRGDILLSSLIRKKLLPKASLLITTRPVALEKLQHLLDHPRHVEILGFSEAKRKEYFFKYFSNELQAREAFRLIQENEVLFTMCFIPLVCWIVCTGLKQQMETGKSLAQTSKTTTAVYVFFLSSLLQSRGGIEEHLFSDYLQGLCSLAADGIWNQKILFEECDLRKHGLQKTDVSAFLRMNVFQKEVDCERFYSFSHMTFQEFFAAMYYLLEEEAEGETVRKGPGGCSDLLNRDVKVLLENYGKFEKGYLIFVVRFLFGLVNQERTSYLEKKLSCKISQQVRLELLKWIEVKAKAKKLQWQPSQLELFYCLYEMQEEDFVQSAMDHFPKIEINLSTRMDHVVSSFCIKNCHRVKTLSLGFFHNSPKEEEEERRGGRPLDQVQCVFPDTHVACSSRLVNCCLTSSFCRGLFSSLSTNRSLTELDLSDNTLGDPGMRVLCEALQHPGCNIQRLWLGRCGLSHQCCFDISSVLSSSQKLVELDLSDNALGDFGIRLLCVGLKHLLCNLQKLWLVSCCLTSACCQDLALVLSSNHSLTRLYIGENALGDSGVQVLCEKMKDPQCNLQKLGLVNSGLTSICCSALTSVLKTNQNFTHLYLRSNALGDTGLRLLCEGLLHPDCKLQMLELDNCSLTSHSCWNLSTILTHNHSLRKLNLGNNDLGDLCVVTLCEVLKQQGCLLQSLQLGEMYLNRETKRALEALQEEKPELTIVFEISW
NACHT, LRR and PYD domains-containing protein 3 (Homo sapiens), sequence (Q96P20 whole entry, the tested form may be a part): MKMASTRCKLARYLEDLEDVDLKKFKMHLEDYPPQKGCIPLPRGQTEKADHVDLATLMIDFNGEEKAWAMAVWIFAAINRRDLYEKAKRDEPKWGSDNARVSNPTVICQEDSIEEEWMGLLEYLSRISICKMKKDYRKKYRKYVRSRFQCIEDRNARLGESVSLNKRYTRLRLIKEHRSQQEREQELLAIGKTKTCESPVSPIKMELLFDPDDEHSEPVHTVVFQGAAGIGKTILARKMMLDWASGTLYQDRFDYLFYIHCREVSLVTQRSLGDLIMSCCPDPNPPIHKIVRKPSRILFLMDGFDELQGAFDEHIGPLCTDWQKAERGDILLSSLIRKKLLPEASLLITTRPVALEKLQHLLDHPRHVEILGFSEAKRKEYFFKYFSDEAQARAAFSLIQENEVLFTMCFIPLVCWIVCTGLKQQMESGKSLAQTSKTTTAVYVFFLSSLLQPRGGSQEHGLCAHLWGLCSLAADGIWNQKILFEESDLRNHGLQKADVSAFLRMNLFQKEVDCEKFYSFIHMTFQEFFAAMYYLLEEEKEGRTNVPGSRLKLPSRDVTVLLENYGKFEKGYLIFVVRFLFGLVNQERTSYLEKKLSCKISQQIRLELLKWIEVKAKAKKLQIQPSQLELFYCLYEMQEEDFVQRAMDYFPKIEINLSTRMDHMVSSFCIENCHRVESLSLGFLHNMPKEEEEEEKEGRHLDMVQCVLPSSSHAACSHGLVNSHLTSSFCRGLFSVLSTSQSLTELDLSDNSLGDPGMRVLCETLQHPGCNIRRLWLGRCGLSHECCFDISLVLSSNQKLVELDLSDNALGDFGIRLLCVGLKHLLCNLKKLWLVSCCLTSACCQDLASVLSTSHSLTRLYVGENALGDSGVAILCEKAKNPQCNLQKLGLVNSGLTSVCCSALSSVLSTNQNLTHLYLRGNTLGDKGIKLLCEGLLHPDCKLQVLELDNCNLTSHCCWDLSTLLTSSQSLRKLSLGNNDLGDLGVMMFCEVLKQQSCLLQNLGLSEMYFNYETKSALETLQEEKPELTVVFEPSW
serum albumin, sequence (P02768 whole entry, the tested form may be a part): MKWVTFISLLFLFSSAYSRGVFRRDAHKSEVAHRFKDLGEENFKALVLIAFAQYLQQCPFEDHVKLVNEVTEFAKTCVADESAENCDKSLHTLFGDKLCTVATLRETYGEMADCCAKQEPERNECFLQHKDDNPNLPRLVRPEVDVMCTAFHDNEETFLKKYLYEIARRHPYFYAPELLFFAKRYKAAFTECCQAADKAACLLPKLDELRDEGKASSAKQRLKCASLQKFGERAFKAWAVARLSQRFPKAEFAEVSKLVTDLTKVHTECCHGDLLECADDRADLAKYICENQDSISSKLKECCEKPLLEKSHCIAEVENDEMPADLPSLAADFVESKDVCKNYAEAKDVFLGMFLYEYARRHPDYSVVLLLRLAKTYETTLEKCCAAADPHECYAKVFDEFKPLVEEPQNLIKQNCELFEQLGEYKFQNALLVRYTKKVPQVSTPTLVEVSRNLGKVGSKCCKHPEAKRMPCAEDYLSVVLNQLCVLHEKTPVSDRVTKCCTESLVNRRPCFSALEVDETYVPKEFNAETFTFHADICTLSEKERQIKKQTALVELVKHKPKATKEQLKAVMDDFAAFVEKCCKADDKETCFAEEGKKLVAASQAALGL

O=[N+]([O-])/C=C/c1ccc2c(c1)OCO2
K [1]: 2.5 M⁻¹ s⁻¹ | CC50 at 72 h [2]: 3.2 µM

C=C(C(=O)OCC)C(OCCC(=O)OCC)c1ccccc1Cl (configuration not stated)
K [1]: 0.734 M⁻¹ s⁻¹ | CC50 at 72 h [2]: > 100 µM | viability at 72 h, 100 µM [3]: 95.7% | inhibition [4]: 56% | inhibition [5]: 27% | inhibition [6]: Dose-dependent effect

COC(=O)/C=C/C(=O)OC [DIMETHYL FUMARATE]
K [1]: 39 M⁻¹ s⁻¹ | CC50 at 72 h [2]: 95.5 µM | inhibition [4]: inactive | inhibition [5]: inactive | inhibition [7]: 65.2% | inhibition [8]: Active | inhibition [9]: Active | inhibition [10]: Active | inhibition [11]: Active

C=C(C(=O)OCC)C(OC(C)=O)c1ccccc1Cl (configuration not stated)
K [1]: 56.2 M⁻¹ s⁻¹ | CC50 at 72 h [2]: 33.3 µM

C=C(C(=O)OCC)C(OCCC(=O)OCC)c1ccc(Cl)cc1Cl (configuration not stated)
K [1]: 0.292 M⁻¹ s⁻¹ | CC50 at 72 h [2]: > 100 µM | viability at 72 h, 100 µM [3]: 87.7% | inhibition [5]: 10%

C=C(C(=O)O)C(O)c1ccc(Cl)cc1Cl (configuration not stated)
Drug metabolism [1]: Metabolite not detected | CC50 at 72 h [2]: > 100 µM | viability at 72 h, 100 µM [3]: 88.1% | inhibition [4]: 43% | inhibition [5]: 11% | inhibition [7]: 40.2% | inhibition [6]: Dose-dependent effect

C=C(Cc1ccccc1Cl)C(=O)O
Drug metabolism [1]: Metabolite not detected | CC50 at 72 h [2]: > 100 µM | viability at 72 h, 100 µM [3]: 102% | inhibition [4]: 44% | inhibition [5]: 22% | inhibition [7]: 35.8% | remaining at 2 h, 100 µM [12]: > 99% | Drug metabolism (Liver): Metabolite_Detected | inhibition [6]: Dose-dependent effect

CCOC(=O)C1=CCOC1c1ccccc1Cl (configuration not stated)
K [1]: 8.18 M⁻¹ s⁻¹ | inhibition [6]: Dose-dependent effect

CC(Cc1ccccc1Cl)C(=O)O (configuration not stated)
Drug metabolism [1]: Metabolite not detected | CC50 at 72 h [2]: > 100 µM | viability at 72 h, 100 µM [3]: 98.7% | inhibition [4]: 15% | inhibition [5]: inactive | inhibition [7]: 5.2%

C=C(C(=O)OCC)C(O)c1ccccc1Cl (configuration not stated)
fraction unbound at 5 min (serum albumin): 0.35 | K [1]: 0.824 M⁻¹ s⁻¹ | CC50 at 72 h [2]: 65 µM | inhibition [4]: 72% | inhibition [5]: 32% | inhibition [7]: 80.9% | inhibition [6]: Dose-dependent effect

C=C(C(=O)O)C(O)c1ccccc1Cl (configuration not stated)
Drug metabolism [1]: Metabolite not detected | CC50 at 72 h [2]: > 100 µM | viability at 72 h, 100 µM [3]: 80.7% | inhibition [4]: 69% | inhibition [5]: 21% | inhibition [6]: Dose-dependent effect

Cc1ccc(S(=O)(=O)/C=C/C#N)cc1
CC50 at 72 h [2]: 1.5 µM | inhibition [13]: Active | inhibition [14]: Active | inhibition [15]: Active | inhibition [16]: Active

C=C(C(=O)OCC)C(OC)c1ccccc1Cl (configuration not stated)
K [1]: 1.6 M⁻¹ s⁻¹ | CC50 at 72 h [2]: > 100 µM | viability at 72 h, 100 µM [3]: 78.1% | inhibition [4]: 60% | inhibition [5]: 24% | inhibition [7]: 37.2% | inhibition [6]: Dose-dependent effect

C=C(C(=O)OCC)C(O)c1ccc(Cl)cc1Cl (configuration not stated)
K [1]: 1.34 M⁻¹ s⁻¹ | CC50 at 72 h [2]: 68.3 µM | inhibition [4]: 35% | inhibition [5]: 19% | inhibition [7]: 74.4% | inhibition [6]: Dose-dependent effect

CCOC(=O)C(C)Cc1ccccc1Cl (configuration not stated)
Drug metabolism [1]: Metabolite not detected | CC50 at 72 h [2]: > 100 µM | viability at 72 h, 100 µM [3]: 86.1% | inhibition [4]: 12% | inhibition [5]: inactive | inhibition [7]: 3.8% | inhibition [17]: 10% | inhibition [18]: inactive | inhibition [6]: Dose-dependent effect
